≈ marks a conversion by molar mass, not a printed value.
How the values were obtained:
HCT-116 [1] = experiment: Hypoxic cytotoxicity ratio of IC50 for human HCT116 cells under oxic condition to IC50 for human HCT116 cells under anoxic condition
Procedure, shortened: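 HCT116 cells, 700 per well and attached 2 h, got a 4 h exposure to 3-fold serial dilutions (<1% DMSO) under air or in a Pd-catalyst anaerobic chamber with pre-equilibrated medium. Cells were washed, regrown 5 days, and stained with sulforhodamine B to give IC50. HCR = oxic IC50 / anoxic IC50.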

HCT-116 [2] = experiment: Cytotoxicity against human HCT116 cells incubated for 4 hrs under anaerobic condition measured after 5 days by sulforhodamine B assay; assay type: functional, cell-based
Procedure, shortened: (§1)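 STR-authenticated, mycoplasma-free HCT116 cells in αMEM + 5% FCS were seeded at 700 cells/well and allowed 2 h to attach. Drug was added from DMSO stocks (<1% DMSO) in serial 3-fold dilutions for 4 h, oxic or anoxic (Pd-catalyst anaerobic chamber, medium pre-equilibrated ≥3 days). After washing, cells regrew for 5 days before SRB staining and IC50 determination.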

[3] = Solubility of the compound in alphaMEM containing 5% FCS and 1% DMSO by HPLC analysis; assay type: physicochemical
Procedure, shortened: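 Saturated drug solutions were incubated at 37 °C in αMEM with 5% FCS and 1% DMSO. Dissolved drug was quantified by HPLC.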

HCT-116 [4] = experiment: Hypoxia radiosensitization activity in human HCT116 cells assessed as survival ratio by measuring ratio of cell survival with 15 Gy radiation in absence to presence of compound at anoxic IC50 preincubated for 1 hr followed by 15 Gy irradiation measured after 10 days by methylene blue staining-based cell counting method; assay type: functional
Procedure, shortened: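 Anoxic HCT116 cells were seeded at 10^5/well and treated at the anoxic IC50 concentration for 1 h at room temperature. They were irradiated with 15 Gy (60Co, ~2 Gy/min) in a sealed steel box, then plated clonogenically. Colonies of >50 cells were counted […]. SR15 = survival with radiation / survival with drug + radiation.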

HCT-116 [5] = experiment: Cytotoxicity against human HCT116 cells at anoxic IC50 incubated for 1 hr at 21 degC by clonogenic survival assay; details: hct-116, 1 h
HCT-116 [6] = experiment: Cytotoxicity against human HCT116 cells incubated for 4 hrs under aerobic condition measured after 5 days by sulforhodamine B assay; assay type: cell-based; procedure, shortened: as §1
Plasma = experiment: Cmax in plasma of NIH-III mouse xenografted with human HCT116 cells at 2.20 mmol/kg, iv administered as single dose by HPLC analysis; assay type: ADME, organism-based; set-up: dose 2.2 mmol/kg, route intravenous; details: in vivo
Procedure, shortened: (§2)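 Female NIH-III mice bearing subcutaneous HCT116 xenografts (10^6 cells inoculated). At ca. 300 mm3 tumor size, a single i.v. dose was given at the MAD or 75% of the MTD. Vehicle was 0.9% saline with 1% DMSO, or saline with 2 molar equivalents NaHCO3 for phosphate prodrugs. Plasma and tumor were sampled at multiple times by cardiac puncture and excision, assayed by HPLC, and analysed noncompartmentally.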

HCT-116 [7] = experiment: In vivo hypoxia radiosensitization activity in human HCT116 cells xenografted in NIH-III mouse assessed as survival ratio by measuring ratio of cell survival with 12.5 Gy radiation in absence to presence of compound at 2.20 mmol/kg, iv pretreated as single dose for 10 mins followed by irradiation measured after 18 hrs by excision assay; assay type: functional
Mus musculus [8] = experiment: Drug level in NIH-III mouse assessed as maximum achievable dose at 10 ml/kg, iv; assay type: ADME; details: in vivo
Procedure, shortened: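 Non-tumor-bearing female NIH-III mice (~20 g) received freshly prepared solutions i.v. at 10 mL/kg in 0.9% saline with 1% DMSO, or saline with 2 molar equivalents NaHCO3 for phosphate prodrugs. MAD was the maximum dose that dissolved in the injection volume.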

[9] = Tmax in plasma of NIH-III mouse xenografted with human HCT116 cells at 2.20 mmol/kg, iv administered as single dose by HPLC analysis; assay type: ADME, organism-based; details: 2.2 mmol/kg
Procedure, shortened: (§3)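 Female NIH-III mice bearing subcutaneous HCT116 tumors (10^6 cells; ~300 mm3) got a single i.v. dose at the MAD or 75% of the MTD. Vehicle was saline with 1% DMSO, or saline with 2 equivalents of NaHCO3 for the phosphates. Plasma and tumor were sampled at multiple times by cardiac puncture and excision, drug was measured by HPLC, and Tmax came from noncompartmental analysis.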

[10] = Cmax in tumor of NIH-III mouse xenografted with human HCT116 cells at 2.20 mmol/kg, iv administered as single dose by HPLC analysis; assay type: ADME, organism-based, Neoplasm; set-up: dose 2.2 mmol/kg, route intravenous; details: in vivo; procedure, shortened: as §2
[11] = Tmax in tumor of NIH-III mouse xenografted with human HCT116 cells at 2.20 mmol/kg, iv administered as single dose by HPLC analysis; assay type: ADME, organism-based, Neoplasm; details: 2.2 mmol/kg; procedure, shortened: as §3
Mus musculus [12] = experiment: Toxicity in NIH-III mouse xenografted with human HCT116 cells assessed as change in body weight with 12.5 Gy radiation at 2.20 mmol/kg, iv administered as single dose; details: in vivo
[13] = Electrophilicity of the compound in pH 7 phosphate buffer assessed as one-electron reduction potential
Procedure, shortened: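 The one-electron reduction potential was set by pulse radiolysis equilibria at pH 7.0 (2.5 mM phosphate), established within 20 µs against benzylviologen, methylviologen or triquat. ΔE came from equilibrium constants via the Nernst equation, at three concentration ratios and 22 ± 2 °C.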

HCT-116 [14] = experiment: Hypoxia radiosensitization activity in human HCT116 cells assessed as survival ratio by measuring ratio of cell survival with radiation in absence to presence of compound at 0.11 mM preincubated for 1 hr followed by 6 to 29 Gy irradiation measured after 10 days by methylene blue staining-based cell counting method; assay type: functional
HCT-116 [15] = experiment: Hypoxia radiosensitization activity in human HCT116 cells assessed as survival ratio by measuring ratio of cell survival with radiation in absence to presence of compound at 0.11 mM preincubated for 1 hr followed by 6 to 29 Gy irradiation measured after 10 days by methylene blue staining-based cell counting method relative to misonidazole; assay type: functional
HCT-116 [16] = experiment: Hypoxia radiosensitization activity in human HCT116 cells assessed as survival ratio by measuring ratio of cell survival with radiation in absence to presence of compound at 0.08 mM preincubated for 1 hr followed by 6 to 29 Gy irradiation measured after 10 days by methylene blue staining-based cell counting method relative to misonidazole; assay type: functional
HCT-116 [17] = experiment: Hypoxia radiosensitization activity in human HCT116 cells assessed as survival ratio by measuring ratio of cell survival with radiation in absence to presence of compound at 0.08 mM preincubated for 1 hr followed by 6 to 29 Gy irradiation measured after 10 days by methylene blue staining-based cell counting method; assay type: functional

Compound: CCN(CC)CCNS(=O)(=O)CCn1c([N+](=O)[O-])cnc1C
- Ratio IC50 (HCT-116 [1]): 2
- IC50 (HCT-116 [2]): 1300 µM
- solubility [3]: 45.7 mM (≈ 15.2 mg/mL)
- Ratio (HCT-116 [4]): 9
- Activity (HCT-116 [5]): Non-Toxic

Compound: O=[N+]([O-])c1cn(CCS(=O)(=O)NCCO)cn1
- Ratio IC50 (HCT-116 [1]): 1
- IC50 (HCT-116 [2]): 10900 µM
- solubility [3]: > 100 mM
- Ratio (HCT-116 [4]): 6.3
- Activity (HCT-116 [5]): Non-Toxic

Compound: O=C(O)CNS(=O)(=O)Cn1ccnc1[N+](=O)[O-]
- Ratio IC50 (HCT-116 [1]): 10
- IC50 (HCT-116 [6]): 380 to 4800 µM
- IC50 (HCT-116 [2]): 900 µM
- solubility [3]: 59.3 mM (≈ 15.7 mg/mL)
- Ratio (HCT-116 [4]): 4
- Activity (HCT-116 [5]): Non-Toxic

Compound: O=[N+]([O-])c1nccn1CCS(=O)(=O)NCCOP(=O)(O)O
- Cmax (Plasma): 1140 µM
- Ratio (HCT-116 [7]): 2.9
- Drug uptake (Mus musculus [8]): 2.2 mmol/kg
- Tmax [9]: 10 min
- Cmax [10]: 390 µM
- Tmax [11]: 10 min

Compound: O=[N+]([O-])c1cncn1CCS(=O)(=O)NCCOP(=O)(O)O
- Ratio (HCT-116 [7]): 2.6
- Drug uptake (Mus musculus [8]): 2.2 mmol/kg

Compound: O=[N+]([O-])c1cncn1CS(=O)(=O)NCCOP(=O)(O)O
- Cmax (Plasma): 1100 µM
- Ratio (HCT-116 [7]): 13
- Drug uptake (Mus musculus [8]): 2.2 mmol/kg
- Tmax [9]: 10 min
- Cmax [10]: 140 µM
- Activity (Mus musculus [12]): Non-Toxic
- Tmax [11]: 30 min

Compound: Cc1ncc([N+](=O)[O-])n1CCS(=O)(=O)NCCCN(C)C
- Ratio IC50 (HCT-116 [1]): 3
- IC50 (HCT-116 [2]): 1200 µM
- solubility [3]: > 53.8 mM
- Ratio (HCT-116 [4]): 8
- Activity (HCT-116 [5]): Non-Toxic

Compound: O=[N+]([O-])c1cn(CS(=O)(=O)NCCN2CCOCC2)cn1
- Ratio IC50 (HCT-116 [1]): 1.3
- IC50 (HCT-116 [2]): 3300 µM
- Ratio (HCT-116 [4]): 7
- Activity (HCT-116 [5]): Non-Toxic

Compound: COCCCNS(=O)(=O)CCn1c([N+](=O)[O-])cnc1C
- Ratio IC50 (HCT-116 [1]): 1.2
- IC50 (HCT-116 [2]): 3700 µM
- solubility [3]: 17 mM (≈ 5.21 mg/mL)
- Ratio (HCT-116 [4]): 5
- Activity (HCT-116 [5]): Non-Toxic

Compound: O=[N+]([O-])c1nccn1CS(=O)(=O)NCCN1CCCC1
- Ratio IC50 (HCT-116 [1]): 96
- IC50 (HCT-116 [6]): 380 to 4800 µM
- IC50 (HCT-116 [2]): 11 µM
- solubility [3]: 16.1 mM (≈ 4.88 mg/mL)
- Ratio (HCT-116 [4]): 1.7
- Activity (HCT-116 [5]): Non-Toxic

Compound: Cc1ncc([N+](=O)[O-])n1CCS(=O)(=O)NCCN1CCOCC1
- Ratio IC50 (HCT-116 [1]): 1.4
- IC50 (HCT-116 [2]): 800 µM
- solubility [3]: 44.1 mM (≈ 15.3 mg/mL)
- Ratio (HCT-116 [4]): 2.71
- Activity (HCT-116 [5]): Non-Toxic

Compound: COCC(O)Cn1ccnc1[N+](=O)[O-] (configuration not stated) [MISONIDAZOLE]
- Ratio IC50 (HCT-116 [1]): >62.44
- IC50 (HCT-116 [2]): 530 µM
- solubility [3]: > 100 mM
- Activity [13]: -389 mV
- Ratio (HCT-116 [4]): 7.1
- Activity (HCT-116 [5]): Non-Toxic

Compound: O=[N+]([O-])c1nccn1CS(=O)(=O)NCCOP(=O)(O)O
- Cmax (Plasma): 900 µM
- Ratio (HCT-116 [7]): 10
- Drug uptake (Mus musculus [8]): 2.2 mmol/kg
- Tmax [9]: 10 min
- solubility [3]: 185 mM (≈ 61.1 mg/mL)
- Cmax [10]: 320 µM
- Activity (Mus musculus [12]): Non-Toxic
- Tmax [11]: 10 min

Compound: Cc1ncc([N+](=O)[O-])n1CCS(=O)(=O)N1CCN(C)CC1
- Ratio IC50 (HCT-116 [1]): 0.6
- IC50 (HCT-116 [2]): 1600 µM
- solubility [3]: 14.5 mM (≈ 4.6 mg/mL)
- Ratio (HCT-116 [4]): 1.8
- Activity (HCT-116 [5]): Non-Toxic

Compound: COCCNS(=O)(=O)CCn1ccnc1[N+](=O)[O-]
- Ratio IC50 (HCT-116 [1]): 5
- IC50 (HCT-116 [6]): 380 to 4800 µM
- IC50 (HCT-116 [2]): 400 µM
- solubility [3]: 59.4 mM (≈ 16.5 mg/mL)
- Activity [13]: -391 mV
- Ratio (HCT-116 [4]): 6.4
- Activity (HCT-116 [5]): Non-Toxic

Compound: COCCNS(=O)(=O)Cn1cncc1[N+](=O)[O-]
- Ratio (HCT-116 [14]): 1.9
- fold change (FC) (HCT-116 [15]): 0.44
- Activity (HCT-116 [5]): Non-Toxic

Compound: Cc1ncc([N+](=O)[O-])n1CCS(=O)(=O)N1CCOCC1
- Ratio IC50 (HCT-116 [1]): 1.5
- IC50 (HCT-116 [2]): 38 µM
- solubility [3]: 2.77 mM (≈ 0.843 mg/mL)
- Ratio (HCT-116 [4]): 1.33
- Activity (HCT-116 [5]): Non-Toxic

Compound: COCCNS(=O)(=O)Cn1ccnc1[N+](=O)[O-]
- fold change (FC) (HCT-116 [16]): 0.78
- IC50 (HCT-116 [6]): 380 to 4800 µM
- Ratio (HCT-116 [17]): 2.9
- Activity (HCT-116 [5]): Non-Toxic

Compound: O=[N+]([O-])c1cn(CS(=O)(=O)NCCO)cn1
- Ratio IC50 (HCT-116 [1]): <0.5
- IC50 (HCT-116 [2]): > 6000 µM

Compound: O=C(O)CCNS(=O)(=O)Cn1ccnc1[N+](=O)[O-]
- Ratio IC50 (HCT-116 [1]): 1
- IC50 (HCT-116 [6]): 380 to 4800 µM
- IC50 (HCT-116 [2]): 4400 µM
- solubility [3]: 72.1 mM (≈ 20.1 mg/mL)
- Ratio (HCT-116 [4]): 2
- Activity (HCT-116 [5]): Non-Toxic

Compound: COCCNS(=O)(=O)CCn1cnc([N+](=O)[O-])c1
- IC50 (HCT-116 [2]): > 5300 µM
- solubility [3]: 16 mM (≈ 4.45 mg/mL)
- Activity [13]: -538 mV
- Ratio (HCT-116 [4]): 9
- Activity (HCT-116 [5]): Non-Toxic

— ChEMBL document CHEMBL4033777, “Next-Generation Hypoxic Cell Radiosensitizers: Nitroimidazole Alkylsulfonamides” (J Med Chem, 2018)
